Measurements as given in PMC10061538 (ACS Omega, 2023).

What was measured:
[1] = target: T1, CYP2A6 (Homo sapiens, UniProt P11509); settings: 50 μM tranylcypromine pretreatment 1 h, then 100 μM coumarin 1 h
T1 sequence (P11509 1-494): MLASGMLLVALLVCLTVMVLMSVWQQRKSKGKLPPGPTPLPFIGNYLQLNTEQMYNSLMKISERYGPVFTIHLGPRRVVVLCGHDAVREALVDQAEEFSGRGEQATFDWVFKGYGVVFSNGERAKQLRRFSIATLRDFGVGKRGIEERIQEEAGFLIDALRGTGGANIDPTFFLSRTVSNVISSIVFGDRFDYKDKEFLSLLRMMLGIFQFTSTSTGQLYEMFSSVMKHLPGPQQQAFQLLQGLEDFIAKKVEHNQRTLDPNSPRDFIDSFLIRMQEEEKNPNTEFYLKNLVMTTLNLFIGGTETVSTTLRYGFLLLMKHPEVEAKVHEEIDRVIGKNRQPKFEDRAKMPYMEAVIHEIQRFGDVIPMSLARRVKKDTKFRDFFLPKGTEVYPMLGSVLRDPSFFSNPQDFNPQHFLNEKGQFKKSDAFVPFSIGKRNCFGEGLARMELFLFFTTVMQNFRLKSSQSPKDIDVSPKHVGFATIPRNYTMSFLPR

[2] = target: T1, CYP2A6; experiment: Cellular CYP2A6 inhibition screening; type: cell-based; settings: for inhibition of cellular CYP2A6: flavoring agent at 500 μM
[3] = system: CYP2A6-transduced BEAS-2B cells; experiment: Cell viability by LDH release; type: cell-based; settings: flavoring agent at 500 μM, 2 h total exposure, 50 μM coumarin, Figure S4
Outline: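 CYP2A6-transduced BEAS-2B cells were grown to confluence in KGM and switched to KBM. They were exposed to flavoring agent at 500 μM for 1 h, then coumarin was added to 50 μM, for 2 h total, in triplicate wells. Medium was incubated 30 min with tetrazolium substrate and read at 490 nm absorbance. Maximal LDH was set by lysis buffer.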

SMILES	fluorescence (7-hydroxycoumarin formation) in CYP2A6-transduced cells [1]	IC50 [2] [µM]	mean percent of maximal LDH [3] [%]	inhibition of cellular CYP2A6 [2]
Cl.N[C@@H]1C[C@H]1c1ccccc1 (relative stereo) [tranylcypromine, trans-2-Phenylcyclopropylamine hydrochloride]	strongly reduced	–	–	–
O=Cc1ccccc1 [benzaldehyde]	–	7.6	8.9	–
O=C/C=C/c1ccccc1 [cinnamaldehyde, trans-cinnamaldehyde]	–	7.4	6.6	–
CC(=O)OCCC(C)C [isoamyl acetate]	–	> 500	–	negligible inhibition
COc1cc(C=O)ccc1O [vanillin]	–	200	–	near-maximal inhibition
